In ChEMBL document CHEMBL1687827, “Profiling the Aspergillus fumigatus proteome in response to caspofungin” (2011):
Calls of active or inactive are those of the source. No cut-off for these calls is given here.

Experiments:
[1] = test system: Aspergillus fumigatus; experiment: Induction of change in mitochondrial hypoxia responsive domain protein level in iTRAQ-118 labelled cell wall fraction of drug-resistant Aspergillus fumigatus EMFR-S678P at 0.12 ug/ml after 48 hrs in YPD medium by MS (MS/MS) analysis relative to control; type: functional
In short: (§1)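 Conidia at 1 × 10⁵/ml were grown at 37°C, shaking at 225 rpm, in YPD with or without 0.12 μg/ml caspofungin for 24 or 48 h. The culture filtrate was kept as the secreted fraction. Mycelia were lysed by French press in HEPES/glycerol/EDTA/PMSF/DTT buffer, and the 5,000 × g pellet was washed to give CW/PM. Proteins were reduced, alkylated and trypsin-digested at 37°C overnight, then iTRAQ-labelled and run by 2D LC-MS/MS. Ratios are the median of unique-peptide ratios, median-normalized, versus the no-drug control.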

[2] = test system: Aspergillus fumigatus; experiment: Induction of change in carbonic anhydrase family gene expression in drug-susceptible Aspergillus fumigatus KU80 delta-akuB at 0.12 ug/ml after 24 hrs in YPD medium by microarray analysis relative to control; type: functional
In short: (§2)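 Mycelia grown in YPD ± 0.12 μg/ml caspofungin (1 × 10⁵ conidia/ml, 37°C, shaking) and harvested at 24 or 48 h. Total RNA extracted, DNase-treated and quality-checked; 2 μg labelled per TIGR SOP M007 and hybridized to whole-genome arrays. Three independent experiments with dye flip (6 replicates); drug vs untreated fold change.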

[3] = test system: Aspergillus fumigatus; experiment: Induction of change in 60S ribosomal protein L7 protein level in iTRAQ114 labelled cell wall fraction of drug-susceptible Aspergillus fumigatus KU80 delta-akuB at 0.12 ug/ml after 24 hrs in YPD medium by MS (MS/MS) analysis relative to control; type: functional
In short: (§3)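 Conidia at 1 × 10⁵/ml grown shaking at 37°C in YPD with or without 0.12 μg/ml caspofungin; mycelia filtered at 24 or 48 h. Secreted fraction taken from the filtrate; cell wall/plasma membrane pellet recovered after French-press lysis and a 5,000 × g spin. Proteins trypsin-digested and iTRAQ-labelled, drug vs no-drug channels at each time, then 2D LC-MS/MS. Protein ratio is the median of ratios from uniquely assigned peptides after median normalization.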

[4] = test system: Aspergillus fumigatus; experiment: Induction of change in 60s ribosomal protein yl6 protein level in iTRAQ114 labelled cell wall fraction of drug-susceptible Aspergillus fumigatus KU80 delta-akuB at 0.12 ug/ml after 24 hrs in YPD medium by MS (MS/MS) analysis relative to control; type: functional; in short: as §3
[5] = test system: Aspergillus fumigatus; experiment: Induction of change in pyruvate decarboxylase PdcA, putative protein level in iTRAQ-118 labelled cell wall fraction of drug-susceptible Aspergillus fumigatus KU80 delta-akuB at 0.12 ug/ml after 24 hrs in YPD medium by MS (MS/MS) analysis relative to control; type: functional
In short: (§4)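 Conidia (1 × 10⁵/ml) grown in YPD, 37°C, 225 rpm, ± 0.12 μg/ml caspofungin; filtrate taken as secreted fraction, French-press lysate 5,000 × g pellet as cell wall/plasma membrane. Trypsin digests 8-plex iTRAQ-labelled (drug-free channels as references), pooled, 2D-chromatography, MS/MS. Median-normalized; protein ratio = median of unique-peptide ratios, log2 normalized.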

[6] = test system: Aspergillus fumigatus; experiment: Induction of change in 60S ribosomal protein L10 protein level in iTRAQ-118 labelled cell wall fraction of drug-resistant Aspergillus fumigatus EMFR-S678P at 0.12 ug/ml after 24 hrs in YPD medium by MS (MS/MS) analysis relative to control; type: functional, organism-based; in short: as §1
[7] = test system: Aspergillus fumigatus; experiment: Induction of change in Ribosomal L28e protein family protein level in iTRAQ114 labelled secreted fraction of drug-susceptible Aspergillus fumigatus KU80 delta-akuB at 0.12 ug/ml after 24 hrs in YPD medium by MS (MS/MS) analysis relative to control; type: functional; in short: as §3
[8] = test system: Aspergillus fumigatus; experiment: Induction of change in cytochrome c protein level in iTRAQ114 labelled secreted fraction of drug-susceptible Aspergillus fumigatus KU80 delta-akuB at 0.12 ug/ml after 24 hrs in YPD medium by MS (MS/MS) analysis relative to control; type: functional; in short: as §3
[9] = test system: Aspergillus fumigatus; experiment: Induction of change in allergen Asp F3 protein level in iTRAQ-116 labelled secreted fraction of drug-resistant Aspergillus fumigatus EMFR-S678P at 0.12 ug/ml after 48 hrs in YPD medium by MS (MS/MS) analysis relative to control; type: functional; in short: as §1
[10] = test system: Aspergillus fumigatus; experiment: Induction of change in tripeptidyl-peptidase (TppA), putative protein level in iTRAQ-116 labelled secreted fraction of drug-susceptible Aspergillus fumigatus KU80 delta-akuB at 0.12 ug/ml after 48 hrs in YPD medium by MS (MS/MS) analysis relative to control; type: functional; in short: as §4
[11] = test system: Aspergillus fumigatus; experiment: Induction of change in IgE-binding protein level in iTRAQ-116 labelled secreted fraction of drug-susceptible Aspergillus fumigatus KU80 delta-akuB at 0.12 ug/ml after 48 hrs in YPD medium by MS (MS/MS) analysis relative to control; type: functional; in short: as §3
[12] = test system: Aspergillus fumigatus; experiment: Induction of change in cobalamin-independent methionine synthase MetH/D protein level in iTRAQ-116 labelled secreted fraction of drug-resistant Aspergillus fumigatus EMFR-S678P at 0.12 ug/ml after 48 hrs in YPD medium by MS (MS/MS) analysis relative to control; type: functional; in short: as §1
[13] = test system: Aspergillus fumigatus; experiment: Induction of change in glucosamine-fructose-6-phosphate aminotransferase protein level in iTRAQ-118 labelled cell wall fraction of drug-resistant Aspergillus fumigatus EMFR-S678P at 0.12 ug/ml after 48 hrs in YPD medium by MS (MS/MS) analysis relative to control; type: functional; in short: as §1
[14] = test system: Aspergillus fumigatus; experiment: Induction of change in BYS1 domain protein, putative protein level in iTRAQ-121 labelled cell wall fraction of drug-susceptible Aspergillus fumigatus KU80 delta-akuB at 0.12 ug/ml after 48 hrs in YPD medium by MS (MS/MS) analysis relative to control
[15] = test system: Aspergillus fumigatus; experiment: Induction of change in pyruvate decarboxylase PdcA, putative protein level in iTRAQ-118 labelled cell wall fraction of drug-resistant Aspergillus fumigatus EMFR-S678P at 0.12 ug/ml after 24 hrs in YPD medium by MS (MS/MS) analysis relative to control; type: functional, organism-based; in short: as §1
[16] = test system: Aspergillus fumigatus; experiment: Induction of change in glycine-rich RNA-binding protein, putative protein level in iTRAQ-118 labelled cell wall fraction of drug-resistant Aspergillus fumigatus EMFR-S678P at 0.12 ug/ml after 24 hrs in YPD medium by MS (MS/MS) analysis relative to control; type: functional; in short: as §1
[17] = test system: Aspergillus fumigatus; experiment: Induction of change in C2H2 transcription factor (Rpn4), putative gene expression in drug-susceptible Aspergillus fumigatus KU80 delta-akuB at 0.12 ug/ml after 48 hrs in YPD medium by microarray analysis relative to control; type: functional; in short: as §2
[18] = test system: Aspergillus fumigatus; experiment: Induction of change in 14-alpha sterol demethylase Cyp51A protein level in iTRAQ-118 labelled cell wall fraction of drug-resistant Aspergillus fumigatus EMFR-S678P at 0.12 ug/ml after 48 hrs in YPD medium by MS (MS/MS) analysis relative to control; type: functional; in short: as §1
[19] = test system: Aspergillus fumigatus; experiment: Induction of change in 60S ribosomal protein L12, putative gene expression in drug-susceptible Aspergillus fumigatus KU80 delta-akuB at 0.12 ug/ml after 24 hrs in YPD medium by microarray analysis relative to control; type: functional; in short: as §2

CC[C@H](C)C[C@H](C)CCCCCCCCC(=O)N[C@H]1C[C@@H](O)[C@@H](NCCN)NC(=O)[C@@H]2[C@@H](O)CCN2C(=O)[C@H]([C@H](O)CCN)NC(=O)[C@H]([C@H](O)[C@@H](O)c2ccc(O)cc2)NC(=O)[C@@H]2C[C@@H](O)CN2C(=O)[C@H]([C@@H](C)O)NC1=O [CASPOFUNGIN]
fold change (FC) [1]: 1.07
fold change (FC) [2]: -6.5
fold change (FC) [3]: 2
fold change (FC) [4]: 1.6
fold change (FC) [5]: -2.3
Activity [6]: inactive
fold change (FC) [7]: -1.6
fold change (FC) [8]: -2.6
fold change (FC) [9]: -1.52
fold change (FC) [10]: 3.2
fold change (FC) [11]: -1
fold change (FC) [12]: -1.15
fold change (FC) [13]: -1.07
fold change (FC) [14]: -2.5
Activity [15]: inactive
fold change (FC) [16]: 1.52
fold change (FC) [17]: -2.4
fold change (FC) [18]: 1.07
fold change (FC) [19]: 7.2
